This is a sample that favours compounds with a hit; in the whole collection about 1.9% have one here.
MT stabilizer = microtubule stabilizers in HeLa cells | 200,000 tested, 0.83% active | HeLa tubulin immunostaining HCS, 24 h; share of cells brighter than vehicle mean+2SD | % tubulin-high responders, % at 10 µM;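 active means plate Z-score above 3 for both tubulin-high and condensed-nucleus cell shares, with cell loss under 80%, at 10 µM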;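 further: anti alpha tubulin signal scored within the nucleus-defined area of each cell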
bCat nuc transl = alters nuclear translocation of beta-catenin in HeLa cells; immunofluorescence imaging; nuclear translocation activity, % at 5 µM; 190,000 tested, 0.3% active; AID 1665;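 active means nuclear translocation activity above 50% at 5 µM, with a well cell count of 50 or more; inconclusive means wells under 50 cells across six images, flagged as toxic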;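 further: per-cell ratio of nuclear to cytoplasmic median beta-catenin stain intensity; plate controls were DMSO negative control for no effect and GSK-3 inhibitor IX positive control for full effect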
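Test system: human HeLa cells, native beta-catenin. Compound dosing: 5 µM primary single dose, 0.1% DMSO, 0.02–20 µM confirmation series. Incubation: compound exposure 24 h at 37°C. Detection: beta-catenin immunostaining with DAPI counterstain, 20x imaging, 6 fields/well. Read-out basis: Nuclear/cytoplasmic beta-catenin signal ratio, % activation.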
Autophagy HCS = modulators of autophagy | MEF GFP-LC3 puncta imaging; test concentration mostly 10 µM | calls only at 10 µM (by protocol) | AID 463193 | 190,000 tested, 0.98% active;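 active means percentage of spot-positive cells more than 3 SD above its plate mean, without a fluorescence outlier flag or 80% toxicity; inconclusive means no clear call, values can overlap the other calls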;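 further: spot-positive cell cutoff set from DMSO-treated cells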
TbHK1 inh = T. brucei hexokinase 1 inhibition; recombinant TbHK1, G6PDH-coupled NADH A340; inhibition, % at 10 µM; 220,000 tested, 0.11% active;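 active means inhibition of 50% or more in the single-dose primary screen; inactive means inhibition below 50%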
Ins promoter up = MIN6 insulin promoter up-regulation | MIN6 insulin promoter-GFP reporter, high-content imaging; stronger effect = higher value | z-score at 5 µM | 190,000 tested, 0.3% active;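 active means z-score above 3 at 5 µM with at least 500 cells counted in the well; inconclusive means wells under 500 cells, flagged as cytotoxic or low count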
* hit, by the source's call; i = inactive; u = inconclusive; x = not tested or not shown; + = active, no number.

SMILES	MT stabilizer	bCat nuc transl	Autophagy HCS	TbHK1 inh	Ins promoter up
CCn1cc(C(=O)N2CCc3ccccc3C2)c(=O)c2cc(S(=O)(=O)N3CCCCC3)ccc21	3	-1	+	-16	0.21
CCn1nc(C(=O)N2CCc3ccccc3C2)c2ccccc2c1=O	16*	0	i	-15	0
O=C(Nc1ccc(Cl)cc1)Nc1ccc(N2CCOCC2)cc1	4	0	i	-1	0.54
CC(C)SC1=NC(C)(C)C=C(/C=C/c2c(Cl)cccc2Cl)N1	4	x	i	-7	0.6
CCC(C)(C)n1nnnc1C(C(C)C)N1CCSCC1 (configuration not stated)	2	x	+	-3	-0.25
COc1ccccc1NC(=O)C1=C(C)NC(SCC(=O)c2ccccc2)=C(C#N)C1c1ccco1 (configuration not stated)	2	x	i	-7	0.56
CCOC(=O)c1c(-c2ccccc2)csc1NC(=O)/C(C#N)=C/c1ccc(O)c(OC)c1	6	-1	+	-3	1.3
CCNC(=O)NC(=O)C(C)OC(=O)C1CCN(S(=O)(=O)c2ccc(C)c(C)c2)CC1 (configuration not stated)	5	x	i	30	0.09
NC(=O)c1cccc(S(=O)(=O)N2CCCCC2)c1	2	0	i	-3	-0.47
COc1ccc(O)c(C(=O)c2cnn(-c3ccccn3)c2)c1	5	0	i	-3	-0.23
CCN(CC)c1ccc(/C=N/NC(=O)c2cccc(S(=O)(=O)Nc3ccccc3OC)c2)cc1	2	0	i	-9	-0.29
N#C/C(=C(/O)CN1CCN(c2ccccc2F)CC1)c1nc(-c2ccc(Cl)cc2)cs1	6	x	i	-12	x
CC(C)(C)NC(=O)NC(=O)COC(=O)CCC1CCCC1	x	-1	x	-3	0.2
Cc1ccc2c(C(=O)CN3CCN(C(=O)c4ccco4)CC3)c(C)[nH]c2c1	x	0	x	-9	-0.07
CC(=O)Nc1ccccc1N(C)S(=O)(=O)c1ccc(C)cc1	47*	5	i	2	0.85
Cc1cccc2cc3c(N)c(C#N)sc3nc12	15	-3	i	-1	0.14
Nc1cccc2nc3ccccc3cc12	3	x	+	-13	-4.2
COc1ccc(-c2oc3ncnc(NCCCN4CCOCC4)c3c2-c2ccc(OC)cc2)cc1	5	0	i	-28	-4.1
COc1ccc(C2C(C(C)=O)=C(C)N=c3s/c(=C/c4ccc5c(c4)OCO5)c(=O)n32)cc1 (configuration not stated)	1	x	i	-11	0.92
COc1ccc2nc3oc(C(=O)N4CCN(c5cccc(Cl)c5)CC4)cc3cc2c1	3	0	i	14	-0.06
CC(C)C(=O)Nc1ccc(C(=O)NNC(=S)NC(=O)c2ccco2)cc1	x	-1	x	-42	1.2
O=C(Cc1c(O)c2ccccc2[nH]c1=O)NCc1ccccc1F	4	-2	i	54*	0.57
CCCCCOc1ccc(C(=O)NCC(=O)NCC(=O)OCC)cc1	36*	9	i	-5	0.14
CSc1ncc(Cl)c(C(=O)Nc2sc3c(c2C(=O)NCc2ccco2)CCCC3)n1	5	-3	+	4	0.09
COC(=O)c1cn(NC(=O)C2COc3ccccc3O2)c(=O)c2ccccc12 (configuration not stated)	5	-1	i	-3	2.1
SMILES	MT stabilizer	bCat nuc transl	Autophagy HCS	TbHK1 inh	Ins promoter up
Cc1nn(C)c(Cl)c1C(N)=O	2	-1	i	0	0.13
COc1cc(C(=O)N2CCCc3ccccc32)cc(OC)c1OC	39*	53*	i	-3	x
COc1ccccc1-n1cnc2cc(NCc3ccccc3O)ccc21	x	6	x	7	-0.25
COc1ccc2c(c1)c(CC(=O)OCC(=O)O)c(C)n2C(=O)c1ccc(Cl)cc1	3	-1	+	-10	0.13
COC(=O)c1c(NC(=O)c2ccccc2N(C)S(=O)(=O)c2ccccc2)sc2c1CCCC2	22*	2	i	-20	-2.2
COc1ccccc1CCN=C(N)NS(=O)(=O)c1ccc(C)cc1	3	4	+	8	x
COc1ccc(/C=C2\C(=O)c3ccccc3OC2c2ccccc2)cc1 (configuration not stated)	x	0	x	-18	x
COc1cccc(C(=O)Nc2ccccc2C(=O)N2CCCC2)c1	1	x	i	-5	3.3*
CCOc1ccc(C(=O)Nc2cc(C)c3c(=O)oc4ccccc4c3n2)cc1	2	x	+	-32	u
Cc1ccc(NC(=O)c2c3c(nc4ccccc24)CCC3)cc1S(=O)(=O)N(C)C	3	-1	i	-6	-0.53
Cc1oc(-c2cccc(C(F)(F)F)c2)nc1CN1CCOCC1	1	-1	i	-3	0.54
O=C(Nc1ccccc1)c1cccc(=O)o1	x	1	x	-25	x
CCN1CCN(C(=S)c2ccc(-c3ccccc3)cc2)CC1	5	0	i	-2	-0.22
O=C1CN(c2nc(-c3cccs3)nc3sc4c(c23)CCCC4)CCN1	3	-1	+	-13	-0.74
O=C(CSc1nc(-c2ccco2)cc(C(F)(F)F)n1)Nc1cccnc1	58*	-3	i	-29	-1.5
N=c1c2c(-c3ccccc3)c(-c3ccccc3)n(Cc3ccccc3)c2ncn1CCCn1ccnc1	35	2	+	11	-0.08
O=C(CCCN1C(=O)c2cccnc2C1=O)Nc1ccc(Br)cc1	3	-4	i	-2	-0.12
Cc1ccc(S(=O)(=O)N2CCOCC2)cc1NC(=O)COC(=O)c1cc(=O)c2ccccc2o1	2	1	+	-2	0.4
Cc1ccc2c(c1)N(C(C)C(=O)NCc1ccc3c(c1)OCO3)C(=O)CO2 (configuration not stated)	x	0	x	-5	0.38
CCn1ncc(C2=NOC(C(=O)NCc3ccc(OC)cc3)C2)c1C (configuration not stated)	18*	147*	i	-4	-1.3
COc1ccc(OC)c(C2NC(=S)NC(C)=C2C(=O)Nc2ccccn2)c1 (configuration not stated)	2	0	i	-2	-0.01
Cc1cc(C)cc(OCC(=O)NNC(=O)C2CCCO2)c1 (configuration not stated)	2	-1	i	-1	1
CCN(CC)CCNC(=O)c1cccc(NC(=O)C(=O)c2cc(Br)ccc2NC(C)=O)c1	5	-1	+	-1	-2
CCn1c2ccccc2c2cc(NC(=O)CSc3nnc(-c4ccccc4)o3)ccc21	16*	-5	i	-20	-0.37
CCOc1cc(/C=C(/C#N)C(=O)Nc2ccc(O)cc2)cc(Br)c1O	18	62*	i	3	1.5
Cc1ccc(/C=C2\CCC3=C2OC(N)=C(C#N)C3c2ccc(C)cc2)cc1 (configuration not stated)	12	-1	+	-8	2.1
O=C1COc2ccc(C(=O)COc3ccc([N+](=O)[O-])cc3)cc2N1	x	0	x	-12	0.32
CC(C)c1ccc(/C=N/Nc2cc(N3CCOCC3)nc(N3CCOCC3)n2)cc1	3	-3	i	-17	-0.29

Source: PubChem BioAssay
